In publication PMC5253108 (European journal of medicinal chemistry, 2016):
Like-named read-outs stand apart in the source and are kept apart here.

Legend:
[1] = system: BEAS2B lung epithelial cells; test: In vitro cytotoxicity, Cell-Titer Glo viability, BEAS2B; assay type: cell-based; conditions: 48 hours
[2] = system: guinea pig tracheal rings; conditions: cited from earlier work
[3] = system: HepG2 liver cells; test: In vitro cytotoxicity, Cell-Titer Glo viability, HepG2; assay type: cell-based; conditions: 48 hours
[4] = mouse, cited from earlier work
[5] = system: HEK293 kidney cells; assay type: cell-based; conditions: 48 hours, Cell-Titer Glo
[6] = In vitro liver microsomal stability; assay type: in vitro ADME, mouse
[7] = system: ovalbumin (S/C) BALB/c mice; conditions: given repeatedly over five days; listed as ethyl ester of XHE-III-74; cited from earlier work
[8] = system: Swiss Webster mice; conditions: cited from earlier work
[9] = system: rats; test: Sensorimotor impairment in rats; assay type: in vivo, rat; conditions: 15 mg/kg, unpublished results
[10] = system: murine house dust mite model of asthma; conditions: cited from earlier work
[11] = system: airway smooth muscle; conditions: cited from earlier work
[12] = In vitro liver microsomal stability; assay type: in vitro ADME; conditions: for remaining at 1 h: human
[13] = system: mice; conditions: aerosol delivery in mice; cited from earlier work
[14] = Pharmacokinetic study in mice; assay type: in vivo, mouse
[15] = system: airway eosinophilia; conditions: cited from earlier work
[16] = system: Swiss Webster mice; test: Rotarod assay of sensorimotor coordination in mice; conditions: 40 mg/kg i.p., Swiss Webster mice, 10, 30 and 60 min
[17] = Solubility in rotarod vehicle; conditions: 50% PBS, 40% propylene glycol, 10% DMSO; for 40 mg/kg i.p. dosing
[18] = Solubility at 10 µM in PBS with 1% DMSO; assay type: physicochemical; conditions: aqueous buffer, kinetic from dmso stock
[19] = system: guinea pig tracheal rings; conditions: 50 µM compound, substance P contracted rings
[20] = biological target: α4β3γ2 GABAAR (Homo sapiens, UniProt P18507+P48169); test: GABA induced current potentiation, α4β3γ2 GABAAR; assay type: biochemical; conditions: 1 µM compound, GABA EC20 concentration
[21] = system: ovalbumin (S/C) BALB/c mice; assay type: in vivo, mouse; conditions: 40 mg/kg i.p. for 5 days, 12.5 mg/ml methacholine challenge, p<0.05
In short: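 BALB/c mice were sensitized by ovalbumin injections (2 mg/kg/d in 2 mg alum, days 0, 7, 14) and challenged intranasally with ovalbumin (1.6 mg/kg/d, days 23–27); controls were saline-challenged. Test compound was given i.p. twice daily during the challenge period. Conscious mice had non-invasive sRaw measured after 1 min aerosolized PBS or methacholine (1.56–12.5 mg/mL), averaged over 3 min. Analysis used two-way repeated-measures ANOVA with Bonferroni post-test.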

Sequence of α4β3γ2 GABAAR (P48169 36-554): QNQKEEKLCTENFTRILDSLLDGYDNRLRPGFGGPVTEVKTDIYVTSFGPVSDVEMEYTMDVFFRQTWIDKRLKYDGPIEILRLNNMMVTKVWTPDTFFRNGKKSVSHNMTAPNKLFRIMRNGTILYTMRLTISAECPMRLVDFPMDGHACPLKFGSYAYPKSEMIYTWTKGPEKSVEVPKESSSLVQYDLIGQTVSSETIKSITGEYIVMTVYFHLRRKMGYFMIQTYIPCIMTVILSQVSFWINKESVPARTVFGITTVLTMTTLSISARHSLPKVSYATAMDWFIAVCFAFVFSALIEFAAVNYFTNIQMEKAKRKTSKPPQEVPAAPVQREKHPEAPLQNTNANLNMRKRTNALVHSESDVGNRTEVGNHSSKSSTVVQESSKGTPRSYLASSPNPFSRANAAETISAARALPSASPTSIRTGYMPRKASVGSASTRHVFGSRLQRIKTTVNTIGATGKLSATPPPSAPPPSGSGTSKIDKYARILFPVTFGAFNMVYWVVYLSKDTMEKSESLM
Sequence of α4β3γ2 GABAAR (P28472 26-473 partner): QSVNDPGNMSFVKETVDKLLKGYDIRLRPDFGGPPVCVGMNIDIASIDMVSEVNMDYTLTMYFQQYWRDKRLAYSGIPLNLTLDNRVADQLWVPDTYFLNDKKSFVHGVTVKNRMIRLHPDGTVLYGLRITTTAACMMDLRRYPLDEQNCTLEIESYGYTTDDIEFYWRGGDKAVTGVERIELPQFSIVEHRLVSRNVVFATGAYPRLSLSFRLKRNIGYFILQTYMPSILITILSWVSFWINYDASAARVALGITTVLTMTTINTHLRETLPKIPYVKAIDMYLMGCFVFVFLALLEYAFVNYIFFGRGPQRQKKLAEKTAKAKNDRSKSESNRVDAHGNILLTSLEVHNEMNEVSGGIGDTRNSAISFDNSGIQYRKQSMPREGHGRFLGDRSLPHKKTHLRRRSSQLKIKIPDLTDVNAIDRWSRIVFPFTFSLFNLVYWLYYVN
Sequence of α4β3γ2 GABAAR (P18507 40-475): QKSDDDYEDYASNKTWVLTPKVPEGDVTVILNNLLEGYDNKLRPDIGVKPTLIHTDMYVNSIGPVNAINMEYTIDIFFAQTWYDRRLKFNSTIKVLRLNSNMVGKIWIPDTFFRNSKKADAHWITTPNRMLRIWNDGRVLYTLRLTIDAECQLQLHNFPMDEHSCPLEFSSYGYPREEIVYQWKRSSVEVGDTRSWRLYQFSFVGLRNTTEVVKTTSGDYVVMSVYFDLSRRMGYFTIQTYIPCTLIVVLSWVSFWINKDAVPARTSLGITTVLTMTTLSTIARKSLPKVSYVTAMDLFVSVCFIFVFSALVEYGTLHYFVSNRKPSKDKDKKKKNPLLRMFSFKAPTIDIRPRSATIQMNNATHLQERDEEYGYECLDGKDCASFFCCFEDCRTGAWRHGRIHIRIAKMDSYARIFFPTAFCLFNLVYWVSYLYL

SMILES | Toxicity in BEAS 2B (Lung) LD50 [1] [µM] | Toxicity in HEPG2 (Liver) LD50 [3] [µM] | Toxicity in HEK293 (Kidney) LD50 [5] [µM] | loss at 1 h in mouse liver microsomes [6] | solubility in the vehicle [17] | solubility [18] [µM] | further results
CCOC(=O)c1ncn2c1[C@@H]1CCCN1C(=O)c1cc(OC)ccc1-2 [Compound 5] | >400 | >400 | >400 | less than 20% |  |  | airway muscle constriction caused by substance P [2]: significantly reduced airway muscle constriction; AUC for lung exposure ([4]; same dose as 16, lung): 4516 ng·min/mL; t1/2 ([4]; same dose as 16): 16.3 min; airway hyperresponsiveness in ovalbumin S/C asthma model [7]: reduced airway hyperresponsiveness; sensorimotor impairment on rotarod ([8]; published previously): weakly induced sensorimotor impairment
COc1ccc2c(c1)C(=O)N1CCC[C@H]1c1c(C(=O)OC(C)(C)C)ncn1-2 [Compound 7, (S)-tert-Butyl-7-methoxy-9-oxo-11,12,13,13a-tetrahydro-9H-benzo[e]imidazo[5,1-c]pyrrolo[1,2-a][1,4]diazepine-1-carboxylate] | >200 | >400 | >100 |  |  |  | sensorimotor impairment in rats [9]: induced sensorimotor impairment; airway muscle constriction caused by substance P [2]: significantly reduced airway muscle constriction; airway resistance in murine house dust mite model [10]: reduced airway resistance; relaxation of pre-contracted airway smooth muscle [11]: relaxed pre-contracted airway smooth muscle; stability in the presence of human liver microsomes ([12]; liver microsomes): stable; airway hyperresponsiveness after aerosol delivery [13]: reduces airway hyperresponsiveness
COc1ccc2c(c1)C(=O)N1CCC[C@H]1c1c(C(=O)O)ncn1-2 [Compound 9, (S)-7-Methoxy-9-oxo-11,12,13,13a-tetrahydro-9H-benzo[e]imidazo[5,1-c]pyrrolo[1,2-a][1,4]di-azepine-1-carboxylic acid] | >400 | >400 | >400 |  |  |  | airway muscle constriction caused by substance P [2]: significantly reduced airway muscle constriction; metabolite in blood samples ([14]; after 5 mg/kg i.p. of 16, mouse blood): not detected in any blood samples; remaining at 1 h ([12]; liver microsomes): < 80%; CNS effects [8]: no CNS effects; airway eosinophilia [15]: decreased airway eosinophilia; airway eosinophilia ([15]; listed as XHE-III-74A): significantly reduced airway eosinophilia
[2H]C([2H])([2H])Oc1ccc2c(c1)C(=O)N1CCC[C@H]1c1c(C(=O)OC)ncn1-2 [Compound 10a] | >400 | >400 | >400 | less than 20% |  |  | sensorimotor impairment on rotarod [16]: most severe motor impairment; metabolically converted after one hour ([6]; after one hour, corresponds to mouse liver microsome values of Table 1): 15%
COc1ccc2c(c1)C(=O)N1CCC[C@H]1c1c(C(=O)OCC(C)C)ncn1-2 [Compound 11, (S)-Isobutyl-7-methoxy-9-oxo-11,12,13,13a-tetrahydro-9H-benzo[e]imidazo[5,1-c]pyrrolo[1,2-a][1,4]diazepine-1-carboxylate] | >200 | >200 | >100 |  | not soluble in the vehicle |  | remaining at 1 h ([12]; microsomes): < 80%
[2H]C([2H])([2H])Oc1ccc2c(c1)C(=O)N1CCC[C@H]1c1c(C(=O)OCC(C)C)ncn1-2 [Compound 11a] | >200 | >200 | >100 |  |  |  | sensorimotor impairment on rotarod [16]: most severe motor impairment; remaining at 1 h ([12]; microsomes): < 80%
COc1ccc2c(c1)C(=O)N1CCC[C@H]1c1c(C(=O)OC(C(F)(F)F)C(F)(F)F)ncn1-2 [Compound 12] | >400 | >400 | >200 |  | not soluble in the vehicle | < 10 | 
[2H]C([2H])([2H])Oc1ccc2c(c1)C(=O)N1CCC[C@H]1c1c(C(=O)OC(C(F)(F)F)C(F)(F)F)ncn1-2 [Compound 12a] | >400 | >400 | >200 |  | not soluble in the vehicle |  | remaining at 1 h ([12]; microsomes): < 80%
CCSC(=O)c1ncn2c1[C@@H]1CCCN1C(=O)c1cc(OC)ccc1-2 [Compound 13] | >100 | >100 | >100 |  | not soluble in the vehicle | < 10 | 
[2H]C([2H])([2H])Oc1ccc2c(c1)C(=O)N1CCC[C@H]1c1c(C(=O)SCC)ncn1-2 [Compound 13a] | >100 | >100 | >100 |  | not soluble in the vehicle | < 10 | 
COc1ccc2c(c1)C(=O)N1CCC[C@H]1c1c(C(=O)SC(C)(C)C)ncn1-2 [Compound 14] | >100 | >100 | 18.8 ± 2.4 |  | not soluble in the vehicle | < 10 | 
[2H]C([2H])([2H])Oc1ccc2c(c1)C(=O)N1CCC[C@H]1c1c(C(=O)SC(C)(C)C)ncn1-2 [Compound 14a] | >100 | >100 | 16.8 ± 2.0 |  | not soluble in the vehicle | < 10 | 
COc1ccc2c(c1)C(=O)N1CCC[C@H]1c1c(C(=O)N(C)C)ncn1-2 [Compound 16] | >400 | >400 | >400 | less than 20% |  |  | time to airway smooth muscle relaxation effect [19]: ≤ 15 min; potentiation of GABA induced current, α4β3γ2 GABAAR [20]: 319%; sensorimotor impairment on rotarod [16]: did not induce sensorimotor impairment; specific airway resistance (sRAW) vs vehicle, 5 day treatment [21]: significant reduction in sRAW; blood brain barrier penetration ([14]; mouse, 5 mg/kg i.p.): did penetrate the blood brain barrier; AUC ([14]; mouse, lung, ip, 5 mg/kg): 12.7 ng·h/mL
[2H]C([2H])([2H])Oc1ccc2c(c1)C(=O)N1CCC[C@H]1c1c(C(=O)N(C)C)ncn1-2 [Compound 16a] | >400 | >400 | >400 | less than 20% |  |  | sensorimotor impairment on rotarod [16]: did not induce sensorimotor impairment
COc1ccc2c(c1)C(=O)N1CCC[C@H]1c1c(C(=O)NC3CC3)ncn1-2 [Compound 19] | >400 | >400 | >200 | less than 20% |  |  | remaining at 1 h ([12]; microsomes): < 80%; toxicity in HEK293 cells [5]: some toxicity
